Assay outcomes: PubChem BioAssay, Johns Hopkins Ion Channel Center
Compounds with a hit are over-represented: about 2.3% of the library has one in this group of screens.
TRPC6 act = mouse TRPC6 channel activation; 310,000 compounds, 0.13% hits; B-score at 10 µM; HEK293-TRPC6 membrane potential dye fluorescence; hits give high values; Q61143;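 active = B-score of the integrated fluorescence ratio above library mean plus 3 SD, and starting fluorescence ratio within library mean plus 5 SD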;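 note: higher score means more depolarization so channel activation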
Target sequence (Q61143 whole entry, looked up): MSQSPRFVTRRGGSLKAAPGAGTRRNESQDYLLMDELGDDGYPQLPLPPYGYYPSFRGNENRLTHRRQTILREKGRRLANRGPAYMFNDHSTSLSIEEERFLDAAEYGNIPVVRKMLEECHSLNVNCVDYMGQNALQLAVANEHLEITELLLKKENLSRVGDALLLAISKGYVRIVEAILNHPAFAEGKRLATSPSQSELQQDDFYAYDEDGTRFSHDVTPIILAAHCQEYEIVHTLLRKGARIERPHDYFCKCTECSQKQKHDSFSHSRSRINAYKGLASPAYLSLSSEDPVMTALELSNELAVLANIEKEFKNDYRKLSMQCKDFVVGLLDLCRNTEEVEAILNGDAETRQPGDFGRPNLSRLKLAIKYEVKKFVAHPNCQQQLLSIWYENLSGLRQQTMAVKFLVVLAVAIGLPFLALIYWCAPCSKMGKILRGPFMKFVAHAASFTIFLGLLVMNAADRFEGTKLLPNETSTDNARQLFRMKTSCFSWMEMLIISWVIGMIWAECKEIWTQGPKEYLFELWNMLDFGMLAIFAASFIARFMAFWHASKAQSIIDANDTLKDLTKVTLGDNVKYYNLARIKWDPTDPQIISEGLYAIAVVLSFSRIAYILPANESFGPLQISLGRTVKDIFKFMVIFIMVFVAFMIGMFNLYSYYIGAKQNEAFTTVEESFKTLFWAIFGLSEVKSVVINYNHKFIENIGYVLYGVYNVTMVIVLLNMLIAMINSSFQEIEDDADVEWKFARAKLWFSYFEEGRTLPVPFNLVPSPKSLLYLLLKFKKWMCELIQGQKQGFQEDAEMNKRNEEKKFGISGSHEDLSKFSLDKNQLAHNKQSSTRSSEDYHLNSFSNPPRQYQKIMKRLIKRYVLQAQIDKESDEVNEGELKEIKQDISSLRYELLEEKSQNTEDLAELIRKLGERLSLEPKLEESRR
TRPC6 inhibitor = blocks the mouse TRPC6 cation channel; 310,000 compounds, 1.1% hits; AID 2553; Q61143; B-score at 10 µM; HEK293-TRPC6, membrane potential dye, ACh-evoked depolarization; hits give low values;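 active = B-score under library mean minus 3 SD, initial fluorescence not abnormally high, positive integrated signal ratio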;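 note: B-score derived from integrated fluorescence ratio over the kinetic read; more negative B-score means stronger inhibition of depolarization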
TRPC4 PAM = allosterically enhances the mouse TRPC4 cation channel. HEK293 TRPC4beta/mu-opioid, DAMGO EC20, Fluo-4 Ca2+ flux; hits give high values. Q9QUQ5. B-score at 10 µM. 310,000 compounds, 0.42% hits. AID 2227;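 active = B-score of calcium response area above 5 SD of library B-scores, with initial fluorescence ratio within 5 SD of library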
TRPC4 act = activators of mouse TRPC4 channel; Q9QUQ5; B-score at 10 µM; 310,000 compounds, 0.49% hits; HEK293 TRPC4beta/mu-opioid, Fluo4 calcium fluorescence; hits give high values;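 active = B-score above 5 SD of library B-scores, and initial fluorescence ratio not above library mean plus 5 SD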;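 note: positive B-score marks a calcium rise read as TRPC4 activation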
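Assay system: HEK293 stable line with TRPC4beta plus mu-opioid receptor. Times: dye 45 min RT, read 110 s. Measured by: kinetic Fluo4 calcium fluorescence. Measure: B score of integrated ratio. Controls: assay buffer as low control, maximal DAMGO as high control.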
TRPC4 inh = blocks the mouse TRPC4 cation channel; Q9QUQ5; HEK293 TRPC4beta/mu-opioid, DAMGO-evoked Fluo4 calcium flux; hits give low values; B-score at 10 µM; 300,000 compounds, 0.39% hits; AID 2247;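 active = B-score over 3 SD under the library average, no early fluorescence shift, positive overall ratio signal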
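Material: HEK293 cells with stable TRPC4beta plus mu-opioid receptor expression / Probe or stimulus: DAMGO in two steps, submaximal then maximal / Compound: single concentration per test compound / Technique: kinetic Fluo4 fluorescence imaging of calcium influx / Read-out: per-well B score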
Large screens that a line does not name were inactive.

O=C(c1sc2ccccc2c1Cl)N(Cc1cccs1)C1CCS(=O)(=O)C1 (stereo not given)	TRPC4 act 120
COc1ccc(N2CCN(C(c3nnnn3C3CCCC3)C(C)C)CC2)cc1 (stereo not given)	none
C=C(C)C(=O)Nc1cccc(C2=NOC3(C2)C[C@H](C(N)=O)N(C(=O)/C=C/C)C3)c1 (stereo not given in full)	none
Cc1cc(NC(=O)CSCC(=O)OC(C)C(=O)c2cc(C)c(C)cc2C)no1 (stereo not given)	TRPC4 inh -6
COc1cc(NC(C)CCCN)c2ncccc2c1Oc1ccccc1 (stereo not given)	TRPC4 act 83
c1ccc(CCNc2nc(-c3ccccn3)nc3ccccc23)cc1	TRPC4 inh -6
COc1ccc(C(=O)CCC(=O)N2CCN(c3ccccc3)CC2)cc1	none
CCN(CC)c1ccc2c(Cl)c(Br)c(=O)oc2c1	TRPC4 inh -6
CCn1c2ccccc2c2cc(CNCCCN3CCOCC3)ccc21	TRPC6 inhibitor -6.3
COc1ccc(-c2nn(-c3ccccc3C)cc2CNCCc2cnc[nH]2)cc1F	none
CC/C(=N\NC(=O)c1cc(C2CC2)[nH]n1)c1ccccc1	none
O=C(COc1ccccc1)N1c2ccccc2Sc2ccccc21	none
O=C(Nc1ccccc1Oc1cccnc1)C1CCCN(Cc2cccc(Cl)c2)C1 (stereo not given)	TRPC4 inh -6
C=CCN1C(=O)c2ccc(C(=O)NCCc3ccc(F)cc3)cc2C1=O	none
CCOC(=O)N1CCC(N2Cc3cccc(C(=O)NCc4ccccc4OC)c3C2=O)CC1	TRPC6 inhibitor -7.35
COc1ccc(C(=O)N(c2ccccc2)C2C=CS(=O)(=O)C2)cc1 (stereo not given)	none
CCn1c2ccc(F)cc2c2nnc(NN)nc21	TRPC4 PAM 18
CC(=O)c1ccc(N2CCN(C(=O)C(=O)c3c(C)[nH]c4ccccc34)CC2)cc1	TRPC4 PAM 10
OCC1CCCN(c2nc(CN3CCCCC3)nc3scc(-c4ccccc4)c23)C1 (stereo not given)	none
CCc1ccc(Nc2n[n+](-c3ccccc3)c(-c3c(Cl)cccc3Cl)s2)cc1	none
CC1Cc2nc(SCC(=O)NCC3CCCO3)n(-c3ccc(F)cc3)c(=O)c2S1 (stereo not given)	none
CC(C)(C)C(=O)NC(=S)NNC(=O)c1sc2ccccc2c1Cl	TRPC4 act 256
COc1cc2c(ccc3cc(OC)c(OC)c(O)c32)cc1O	none
COc1cc2cc(CN(Cc3cccnc3)C(=O)Nc3ccccc3F)c(=O)[nH]c2cc1OC	none
CS(=O)(=O)c1cccc(-c2nnc(NC(=O)C3=COCCO3)o2)c1	none
Cc1[nH]n2c(=O)cc(-c3ccc([N+](=O)[O-])cc3)nc2c1-c1ccccc1	TRPC4 inh -5
Cc1cnc(C(=O)Nc2cc(S(=O)(=O)N3CCOCC3)ccc2N2CCN(C)CC2)cn1	TRPC4 PAM 11
Cc1cc(C)c(S(=O)(=O)c2ccccc2C)c(OCC(C)(C)C)n1	TRPC4 inh -6
COc1ccc(CNCc2cc(C)c(OC)cc2C)c(OC)c1	TRPC4 inh -5
Clc1ccccc1Cc1noc(CN2CCCCC2c2ccccn2)n1 (stereo not given)	none
N#Cc1c(N)sc2c1CCCCCC2	TRPC4 inh -7
COc1ccc(C(=O)Nc2nc(-c3cccs3)cs2)cc1	TRPC4 inh -7
Cc1nc(C(=O)N2CCc3c([nH]c4ccccc34)C2c2cc(F)ccc2F)cs1 (stereo not given)	none
Cc1ccc(OCC(=O)NCc2cccs2)c([N+](=O)[O-])n1	none
C#Cc1ccc(CN2CCCC(C(=O)Nc3ccccc3Oc3cccnc3)C2)cc1 (stereo not given)	TRPC4 inh -6
N#Cc1c2c(c(NCc3ccco3)n3c1nc1ccccc13)CCC2	none
COCCNC(=S)N1CCOCC1	none
CCN(Cc1ccccc1)S(=O)(=O)c1ccc(C(=O)N(CCCN(C)C)c2nc3cc4c(cc3s2)OCCO4)cc1	none
Cc1cccc(Nc2nc(N)nc(CCl)n2)c1C	none
O=C(Nc1ccc(C2=NCCN2)cc1)c1ccc(Cl)c(C(=O)Nc2ccc(C3=NCCN3)cc2)c1	TRPC6 act 14.2
CCN1CCN(c2ccc(S(=O)(=O)N3CCCCC3)cc2NC(=O)c2cccc(OC(F)F)c2)CC1	TRPC4 PAM 19
CCCn1c2ccc(F)cc2c2nnc(NN)nc21	TRPC4 PAM 11
COc1ccc(C(CNC(=O)Cc2ccc(-c3ccccc3)cc2)N(C)C)cc1 (stereo not given)	TRPC4 act 202
COc1ccc(CCNC(=O)CCS(=O)(=O)c2ccc3nc(C)sc3c2)cc1OC	none
CCN1CCN(c2ccc(S(=O)(=O)N3CCCCC3)cc2NC(=O)c2ccc(OC(F)F)cc2)CC1	none
CCOC(=O)CCSc1nnc(-c2cccnc2)n1-c1ccccc1OC	TRPC4 inh -8
COc1ccc(C(CNC(=O)c2ccccc2SC)N(C)C)cc1 (stereo not given)	TRPC4 act 88
COc1ccc(CCNC(=O)c2cc3c(=O)n4ccccc4nc3n(C3CCCCC3)c2=N)cc1	none
CSc1nc(SCCN(C)C)c2c3c(sc2n1)COC(C)(C)C3	none
CCc1cc(C(=O)NCCN(C)C)cs1	TRPC4 act 78
COC(=O)C(=Cc1ccccc1[N+](=O)[O-])C(=O)OC	none
CCOC(=O)c1c(S(=O)(=O)NCC2CCN(Cc3cccc(F)c3)CC2)c(C)n(C)c1C	none
CCOC(=O)N1CCN(C(=O)CN(C)S(=O)(=O)c2ccc(Cl)cc2)CC1	none
CC#CC(=O)NC1CCCN(C2Cc3ccccc3C2)C1 (stereo not given)	none
Cc1c(Cc2ccccc2)c(NCCCO)n2c(nc3ccccc32)c1C#N	none
O=C(Nc1ccc([N+](=O)[O-])cn1)C1CCCCC1	TRPC4 PAM 22
COc1cc(NC(=S)NCCc2ccccc2)c(OC)cc1NC(=O)CC(C)C	TRPC4 inh -6
O=C1C=C(N2CCOCC2)c2ccccc2C1=O	none
CN(C)C(CNC(=O)c1ccc(C2SCCS2)cc1)c1ccccc1 (stereo not given)	TRPC4 inh -5
O=C1C2CC=CCC2C(=O)N1c1ccc(NCCc2ccccc2)c([N+](=O)[O-])c1 (stereo not given)	none
COc1ccc([N+](=O)[O-])cc1NCc1ccco1	TRPC4 inh -6
